# Experimental data pooled from the literature.
# Each line is one published result; the experiments were not run side by side.
# Target: MAP/microtubule affinity-regulating kinase 4 (MARK4, Homo sapiens, UniProt Q96L34)
# Residues used in one study (Q96L34 1-752): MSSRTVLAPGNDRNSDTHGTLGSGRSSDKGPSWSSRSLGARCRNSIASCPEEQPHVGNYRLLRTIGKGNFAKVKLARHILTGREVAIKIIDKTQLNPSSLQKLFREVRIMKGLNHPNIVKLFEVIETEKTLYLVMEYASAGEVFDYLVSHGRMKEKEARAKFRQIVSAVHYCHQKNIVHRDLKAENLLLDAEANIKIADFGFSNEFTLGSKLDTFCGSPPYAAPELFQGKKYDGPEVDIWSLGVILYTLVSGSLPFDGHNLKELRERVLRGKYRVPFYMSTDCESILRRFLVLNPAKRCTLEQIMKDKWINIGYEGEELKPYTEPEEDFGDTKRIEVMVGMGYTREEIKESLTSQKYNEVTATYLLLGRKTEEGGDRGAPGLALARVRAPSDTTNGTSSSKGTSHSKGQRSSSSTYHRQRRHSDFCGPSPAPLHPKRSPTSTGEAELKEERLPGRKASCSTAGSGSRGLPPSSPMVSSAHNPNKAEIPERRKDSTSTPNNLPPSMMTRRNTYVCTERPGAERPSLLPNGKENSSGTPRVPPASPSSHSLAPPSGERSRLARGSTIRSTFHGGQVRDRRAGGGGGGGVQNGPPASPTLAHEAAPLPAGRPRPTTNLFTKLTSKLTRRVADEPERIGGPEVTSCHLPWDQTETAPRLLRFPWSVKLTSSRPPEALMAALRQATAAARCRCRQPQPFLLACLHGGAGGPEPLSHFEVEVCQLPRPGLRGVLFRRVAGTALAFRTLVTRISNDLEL
SMILES,observed,technique,tested at,remaining binding
CN(CCCC(F)(F)F)c1nccc(-c2cnn3ncccc23)n1,binding,,1 µM,90%
Cc1c(NC(=O)c2cc(C(N)=O)nc3cc(F)ccc23)c(C(F)(F)F)nn1Cc1ccc(C(C)(C)C)cc1,cell-free assay,competition with immobilised ligand,1 µM,97%
FC(F)(F)Oc1cccc(-c2cnc3ccc(-c4ccncc4)nn23)c1,cell-free assay,competition with immobilised ligand,5 µM,80%
O=C(NCCCN1CCOCC1)c1ccc(Nc2nccc(-c3cc4ccccc4s3)n2)cc1,binding,competition with immobilised ligand,1 µM,60%
CC(=O)Nc1c(C(C)=O)c(=O)n(C)c2nc(-c3ccc(Cl)cc3Cl)c(-c3ccc(Cl)cc3)cc12,cell-free assay,competition with immobilised ligand,1 µM,100%
O=C(Nc1c[nH]nc1C(=O)NC1CCNCC1)c1cc(F)cc(F)c1,binding,competition with immobilised ligand,1 µM,100%
COc1ccnn2ncc(-c3ccnc(N(C)C)n3)c12,binding,,1 µM,100%
Nc1ncc2c(n1)-c1c([nH]c3ccc(C#CC4CC4)cc13)CCCC2,binding,competition with immobilised ligand,1 µM,100%
N[C@H]1CCN(c2nccc(-c3cnn4ncccc34)n2)C1,binding,,1 µM,100%
O=C(c1ccc(Nc2ncc(Cl)c(-c3cc4ccccc4s3)n2)cc1)N1CCC(N2CCCC2)CC1,binding,competition with immobilised ligand,1 µM,28%
FC(F)(F)c1ccc2c(c1)nc(-c1cccnc1)n2C1CC1,cell-free assay,competition with immobilised ligand,1 µM,100%
CN(C)c1ncc(F)c(-c2cnn3ncccc23)n1,binding,,1 µM,100%
CNCc1ccccc1-c1csc([C@@H](C)Nc2nc(C)nc3cc(OC)c(OC)cc23)c1,cell-free assay,competition with immobilised ligand,1 µM,100%
O=C(c1ccc(Nc2nccc(-c3cc4ccccc4s3)n2)cc1)N1CCC(N2CCCC2)CC1,binding,competition with immobilised ligand,1 µM,84%
COc1cnc(Nc2cccc(S(N)(=O)=O)c2)nc1N1CCN(c2ccccc2)CC1,binding,competition with immobilised ligand,1 µM,86%
COc1ccc2c(O[C@@H]3C[C@H]4C(=O)N[C@]5(C(=O)O)CC5/C=C\CCCCC[C@H](NC(=O)OC5CCCC5)C(=O)N4C3)cc(-c3csc(NC(=O)C(C)C)n3)nc2c1C (some centres unmarked),cell-free assay,competition with immobilised ligand,1 µM,99%
Cc1cnn2ncc(-c3ccnc(N(C)C)n3)c2c1,binding,,1 µM,91%
CC(C)CC(=O)N1CCc2nc(-c3ccc(Br)cc3)nc(N(C)Cc3ccccc3)c2C1,cell-free assay,competition with immobilised ligand,0.1 µM,100%
CN(C)c1nccc(-c2cnn3ncccc23)n1,binding,,1 µM,100%
c1cncc(-c2cccc(Nc3nccc(NC4CCCCC4)n3)c2)c1,binding,competition with immobilised ligand,10 µM,80%
